Calls of active or inactive are those of the source. The rule behind the calls is not given here.
Key:
[1] = target: T1, Monoglyceride lipase (Rattus norvegicus) (UniProt Q8R431); assay: Inhibition of MGL in Wistar rat cerebral membrane at 100 uM by HPLC; type: cell membranes
T1 sequence (whole entry): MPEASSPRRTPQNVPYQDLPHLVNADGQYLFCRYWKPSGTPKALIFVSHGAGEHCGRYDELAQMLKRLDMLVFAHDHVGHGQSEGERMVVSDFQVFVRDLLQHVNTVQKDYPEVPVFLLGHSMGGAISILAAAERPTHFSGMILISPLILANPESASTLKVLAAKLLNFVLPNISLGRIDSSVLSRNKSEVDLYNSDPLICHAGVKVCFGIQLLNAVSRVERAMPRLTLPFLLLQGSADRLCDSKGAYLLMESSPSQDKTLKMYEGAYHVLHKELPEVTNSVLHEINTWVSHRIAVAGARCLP
Outline: (§1)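 Incubation is 90 min at 25 °C with 5 µg protein, 50 µM 2-AG, 100 mM NaCl and 5 mM MgCl2. The reaction is stopped with acidified acetonitrile (pH 3.0). 2-AG, 1(3)-AG and arachidonic acid are quantified by reversed-phase HPLC with UV at 211 nm. IC50 comes from a variable-slope fit, three experiments in duplicate; percentages are the mean of two in duplicate.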

[2] = target: Monoglyceride lipase (Rattus norvegicus) (UniProt Q8R431); assay: Inhibition of MGL 2-AG hydrolysis in rat cerebellar membranes by liquid scintillation counting
[3] = target: T2, Monoglyceride lipase (Rattus norvegicus, UniProt Q8R431); assay: Inhibition of MGL in Wistar rat cerebral membrane by HPLC; type: cell membranes; outline: as §1
T2 sequence (Q8R431 whole entry): T1 sequence (whole entry)

[4] = target: T3, Fatty-acid amide hydrolase 1 (Rattus norvegicus, UniProt P97612); assay: Inhibition of FAAH in Wistar rat cerebral membrane by liquid scintillation counting; type: cell membranes
T3 sequence (P97612 whole entry): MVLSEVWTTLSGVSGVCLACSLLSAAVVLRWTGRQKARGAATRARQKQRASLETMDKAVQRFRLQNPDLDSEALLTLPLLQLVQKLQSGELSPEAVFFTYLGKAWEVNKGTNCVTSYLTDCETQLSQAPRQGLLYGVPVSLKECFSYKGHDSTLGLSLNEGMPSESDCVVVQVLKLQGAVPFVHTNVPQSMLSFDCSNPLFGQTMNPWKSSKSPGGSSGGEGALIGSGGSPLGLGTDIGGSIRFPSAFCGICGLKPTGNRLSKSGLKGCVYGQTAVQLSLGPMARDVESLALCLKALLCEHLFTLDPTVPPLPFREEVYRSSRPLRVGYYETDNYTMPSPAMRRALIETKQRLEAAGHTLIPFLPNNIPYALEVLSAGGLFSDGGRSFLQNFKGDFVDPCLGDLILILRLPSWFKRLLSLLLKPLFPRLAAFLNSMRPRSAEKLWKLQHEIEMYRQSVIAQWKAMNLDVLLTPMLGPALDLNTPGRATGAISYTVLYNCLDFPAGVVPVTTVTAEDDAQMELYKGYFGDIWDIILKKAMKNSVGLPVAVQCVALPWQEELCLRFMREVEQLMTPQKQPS
Outline: (§2)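 Rat brain homogenate (10,000g supernatant from male Wistar forebrain, 8 weeks old), 18 µg protein, preincubated with inhibitor in DMSO (≤5% v/v) for 10 min at 37 °C in 0.1 M potassium phosphate pH 7.4 with 0.5% fatty-acid-free BSA. Then 2 µM AEA carrying [ethanolamine-1-3H]AEA is added for 10 min at 37 °C. The reaction is stopped with ethyl acetate and aqueous [3H]ethanolamine is counted. IC50 comes from a variable-slope sigmoidal fit, three experiments in duplicate; single-point values are the mean of two experiments in duplicate.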

[5] = target: T1, Monoglyceride lipase (Rattus norvegicus); assay: Inhibition of MGL in Wistar rat cerebral membrane assessed as residual activity at 1 mM by HPLC; values are per cent of control
[6] = target: T1, Monoglyceride lipase (Rattus norvegicus); assay: Inhibition of MGL in Wistar rat cerebral membrane at 1 mM by HPLC; type: cell membranes
Outline: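 Rat cerebellar membranes were prepared by sucrose homogenisation, differential centrifugation and washing. […] Reactions were stopped with acidified acetonitrile (pH 3.0). 2-AG, 1(3)-AG and arachidonic acid were quantified by reversed-phase HPLC (UV 211 nm peak areas). Remaining activity is reported.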

[7] = target: T4, Monoglyceride lipase (Homo sapiens) (UniProt Q99685); assay: Irreversible inhibition of human MGL at 0.3 uM by liquid scintillation counting
T4 sequence (whole entry): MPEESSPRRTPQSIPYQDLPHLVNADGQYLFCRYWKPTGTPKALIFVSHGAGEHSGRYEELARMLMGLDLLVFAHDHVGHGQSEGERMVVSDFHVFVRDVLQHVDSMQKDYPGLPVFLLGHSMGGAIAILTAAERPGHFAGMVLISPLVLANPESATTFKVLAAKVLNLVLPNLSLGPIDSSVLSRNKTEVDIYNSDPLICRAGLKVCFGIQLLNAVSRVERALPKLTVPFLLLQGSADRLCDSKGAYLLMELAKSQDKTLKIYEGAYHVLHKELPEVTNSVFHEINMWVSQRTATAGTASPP
Outline: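 Reversibility was tested on human recombinant MGL. The enzyme was preincubated with inhibitor at 50-fold the activity-assay enzyme level, then diluted […] into Tris-HCl pH 7.4/EDTA buffer with 50 μM 2-OG including [³H]2-OG. Samples taken at 0–60 min were stopped with cold ethyl acetate, and aqueous [³H]glycerol was counted by liquid scintillation. Activity was compared with DMSO vehicle over three independent experiments in duplicate.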

[8] = target: T5, Fatty-acid amide hydrolase 1 (Rattus norvegicus) (UniProt P97612); assay: Inhibition of FAAH in Wistar rat cerebral membrane at 0.1 uM by liquid scintillation counting; type: cell membranes; outline: as §2
T5 sequence (whole entry): T3 sequence (P97612 whole entry)

[9] = target: T5, Fatty-acid amide hydrolase 1 (Rattus norvegicus); assay: Irreversible inhibition of FAAH in Wistar rat brain homogenate at 246 nM by liquid scintillation counting; type: tissue-based
[10] = target: T3, Fatty-acid amide hydrolase 1; assay: Inhibition of FAAH-mediated hydrolysis of [3H]anandamide in rat RBL2H3 cells; type: cell-based, RBL-2H3
Outline: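 RBL2H3 cells are preincubated 10 min at 37 °C with compound with or without URB597. [ethanolamine-1-3H]AEA is then added at 100 nM and incubated a further 20 min at 37 °C, and hydrolysis is measured. Data are means, n = 5, analysed by repeated-measures one-way ANOVA with Dunnett's test.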

[11] = target: T5, Fatty-acid amide hydrolase 1 (Rattus norvegicus); assay: Inhibition of FAAH-mediated uptake of [3H]anandamide in rat RBL2H3 cells; type: cell-based; details: RBL-2H3
Outline: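 RBL2H3 cells are preincubated 10 min at 37 °C with compound with or without URB597. [arachidonoyl-3H]AEA is then added at 100 nM and incubated a further 10 min at 37 °C. Wells without cells serve as a comparison. Data are means, n = 4, analysed by repeated-measures one-way ANOVA with Dunnett's test.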

[12] = target: T1, Monoglyceride lipase (Rattus norvegicus); details: Wistar, 100 uM
[13] = target: Monoglyceride lipase (Homo sapiens) (UniProt Q99685); assay: Inhibition of MGL in human recombinant MGL
[14] = target: T1, Monoglyceride lipase (Rattus norvegicus); assay: Inhibition of MGL in Wistar rat cerebral membrane at 30 uM by HPLC; type: cell membranes; outline: as §1
[15] = target: T3, Fatty-acid amide hydrolase 1; assay: Inhibition of FAAH-mediated anandamide hydrolysis in rat brain membrane; type: cell membranes

SMILES	IC50 [3] [nM]	IC50 [4] [nM]	further results
CCCCCCNC(=O)Oc1ccccc1	–	–	inhibition [1]: 41%
CCCCC/C=C\C/C=C\C/C=C\C/C=C\CCCCN1C(=O)C=CC1=O	–	–	IC50 [2]: 140 nM
Cc1ccccc1CNC(=O)Oc1ccc(C2=NCCO2)cc1	35000	34	residual activity [5]: 12%
NC(=O)c1cccc(-c2cccc(OC(=O)NC3CCCCC3)c2)c1	–	–	inhibition [6]: 30%; Activity [7]: Active
CCCCCCNC(=O)Nc1ccc(-c2csnn2)cc1	–	–	inhibition [1]: inactive; inhibition [8]: 9%
O=C(Nc1ccc([N+](=O)[O-])cc1)OC1CCCCC1	–	–	inhibition [1]: inactive; inhibition [8]: 9%
O=C(NC1CCCC1)Oc1ccc(-c2csnn2)cc1	–	20	–
O=C(NCCc1ccccc1)Oc1ccc(C2=NCCS2)cc1	28000	38	–
CCCCCCNC(=O)Oc1ccc(C)cc1	–	–	inhibition [8]: 27%
CCCCCCCCCCCCNC(=O)Oc1ccccc1	–	–	inhibition [1]: 36%
O=C(NC1CCCCC1)Oc1ccc(-c2csnn2)cc1	–	21	inhibition [1]: 28%
CCCCNC(=O)Oc1ccc(C(=O)OC)cc1	–	–	inhibition [8]: 35%
Cc1ccc(CNC(=O)Oc2ccc(C3=NCCS3)cc2)cc1	94000	280	–
CCCCCCCCCCCCNC(=O)Oc1ccc(C(=O)OC)cc1	2800	–	–
CCCNC(=O)Oc1ccc(C2=NCCS2)cc1	46000	1700	residual activity [5]: 6%
CCCCCCCCCCCCNC(=O)Oc1ccc(C2=NCCS2)cc1	–	6.3	–
O=C(NCc1ccccc1)Oc1ccc(C2=NCCS2)cc1	42000	290	–
CCCCNC(=O)Oc1ccc(C#N)cc1	–	–	inhibition [8]: 25%
O=C(NC1CCCC1)Oc1ccc(C2=NCCO2)cc1	11000	100	residual activity [5]: 21%
CCCCCCNC(=O)Oc1ccc(-c2csnn2)cc1	11000	19	–
O=C(NCc1ccccc1)Oc1ccc(-c2csnn2)cc1	–	44	residual activity [5]: 22%
CCCCCCCCCCCCNC(=O)Oc1ccc(-c2csnn2)cc1	1900	12	Activity [9]: Active; IC50 [10]: 82 nM; Activity [11]: Active
Cc1ccccc1CNC(=O)Oc1ccc(C2=NCCS2)cc1	46000	62	–
CCCCNC(=O)Oc1ccccc1-c1csnn1	–	–	inhibition [8]: inactive

SMILES	IC50 [3] [nM]	IC50 [4] [nM]	further results
O=C(NC1CCCCC1)Oc1ccc(C2=NCCS2)cc1	27000	100	–
O=C(NC1CCCC1)Oc1ccc(C2=NCCS2)cc1	11000	130	–
CCCCCCNC(=O)Oc1ccc(C(=O)OC)cc1I	–	24	–
CCCCNC(=O)Oc1cccc(-c2csnn2)c1	–	6.9	–
CCCCCCNC(=O)Oc1c(C(C)(C)C)cc(C(=O)OC)cc1C(C)(C)C	–	–	inhibition [8]: 4%
COC(=O)c1ccc(OC(=O)NC2CCCCC2)cc1	14000	–	inhibition [8]: 41%
Cc1ccc(CNC(=O)Oc2ccc(C3=NCCO3)cc2)cc1	125000	180	residual activity [5]: 6%
CCCCNC(=O)Oc1ccc([N+](=O)[O-])cc1	–	–	inhibition [8]: 16%
CCCCCCNC(=O)Oc1ccc(Br)cc1	–	–	residual activity [5]: 16%
CCCCNC(=O)Oc1ccc(C2=NCCS2)cc1	31000	520	residual activity [12]: 54%
CCCCNC(=O)Oc1ccc(OC)cc1	–	–	inhibition [8]: 5%
CCCCCCCCCCCCNC(=O)Oc1ccccc1-c1csnn1	–	50	IC50 [13]: 18000 nM
CCCCCCCCCCCCNC(=O)Oc1cccc(-c2csnn2)c1	–	0.24	inhibition [14]: 57%; residual activity [5]: 13%
CCCCNC(=O)Oc1ccc(C2=NCCO2)cc1	34000	120	–
CC(C)(C)NC(=O)Oc1ccc(C2=NCCS2)cc1	–	7000	inhibition [1]: inactive
O=C(NC1CCCCC1)Oc1ccc([N+](=O)[O-])cc1	19000	–	inhibition [8]: 25%
CCCCCCNC(=O)Oc1ccc(C(=O)OC)cc1OC	–	5.5	–
CCCCCCNC(=O)Oc1ccc(C2=NCCS2)cc1	–	8.2	–
COc1ccc(CNC(=O)Oc2ccc(C3=NCCS3)cc2)cc1	46000	320	residual activity [5]: 21%
CCNC(=O)Oc1ccc(C2=NCCS2)cc1	102000	15000	residual activity [5]: 12%
CCCCCCNC(=O)Oc1ccc(C(=O)OC)cc1C	–	55	–
O=C(Nc1ccc(-c2ccccc2)cc1)OC1CCCCC1	–	108000	IC50 [15]: 17000 nM
CCCCCCNC(=O)Oc1ccc(C(=O)OC)cc1	35000	–	–
CCCCNC(=O)Oc1ccc(-c2csnn2)cc1	–	160	inhibition [1]: 46%; residual activity [5]: 22%

From ChEMBL document CHEMBL1152901, “The synthesis and biological evaluation of para-substituted phenolic N-alkyl carbamates as endocannabinoid hydrolyzing enzyme inhibitors” (Eur J Med Chem, 2009)
